From ChEMBL document CHEMBL1177725, “6-(3,4-dichlorophenyl)-1-[(methyloxy)methyl]-3-azabicyclo[4.1.0]heptane: a new potent and selective triple reuptake inhibitor” (J Med Chem, 2010)
The source made the active and inactive calls. No cut-off for these calls is given here.

What was measured:
Mus musculus [1] = test: Potentiation of 5-hydroxytryptophan-induced stereotypic behavior in mouse at 10 mg/kg, po administered 2 hrs before 5-hydroxytryptophan challenge measured for 30 mins; format: functional, organism-based; parameters: dose 10 mg/kg
In short: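 Mice were dosed orally at 3, 10 or 30 mg/kg 120 min before an ip injection of 5-HTP (100 mg/kg). Each mouse was then placed alone in a perspex box, and 5-HTP-induced stereotyped behaviour was assessed.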

Cytochrome P450 3A4 = Cytochrome P450 3A4 (Homo sapiens, UniProt P08684); test: Inhibition of human CYP3A4 after 10 mins; format: ADME
In short: (§1)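 Recombinant human CYP bactosomes (0.1 mg/mL) were pre-incubated 10 min at 37 °C in 50 mM phosphate pH 7.4 with compound (0.1–10 μM) and a fluorogenic substrate. Substrates: ethoxyresorufin 0.5 μM (1A2), FCA 50 μM (2C9), BMC 10 μM (2C19), MMC 10 μM (2D6), DEF 1 μM or 7-BQ 25 μM (3A4). Adding an NADPH-regenerating system started the reaction, and metabolite fluorescence was read over 10 min. The IC50 came from rate as percent of control; miconazole served as positive control, with triplicates.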

Cytochrome P450 2D6 = Cytochrome P450 2D6 (Homo sapiens, UniProt P10635); test: Inhibition of human CYP2D6 after 10 mins; format: ADME; in short: as §1
Cytochrome P450 2C19 = Cytochrome P450 2C19 (Homo sapiens, UniProt P33261); test: Inhibition of human CYP2C19 after 10 mins; format: ADME; in short: as §1
Cytochrome P450 2C9 = Cytochrome P450 2C9 (Homo sapiens, UniProt P11712); test: Inhibition of human CYP2C9 after 10 mins; format: ADME; in short: as §1
Cytochrome P450 1A2 = molecular target: T1, Cytochrome P450 1A2 (Homo sapiens, UniProt P05177); test: Inhibition of human CYP1A2 after 10 mins; format: ADME; in short: as §1
T1 sequence (P05177 whole entry): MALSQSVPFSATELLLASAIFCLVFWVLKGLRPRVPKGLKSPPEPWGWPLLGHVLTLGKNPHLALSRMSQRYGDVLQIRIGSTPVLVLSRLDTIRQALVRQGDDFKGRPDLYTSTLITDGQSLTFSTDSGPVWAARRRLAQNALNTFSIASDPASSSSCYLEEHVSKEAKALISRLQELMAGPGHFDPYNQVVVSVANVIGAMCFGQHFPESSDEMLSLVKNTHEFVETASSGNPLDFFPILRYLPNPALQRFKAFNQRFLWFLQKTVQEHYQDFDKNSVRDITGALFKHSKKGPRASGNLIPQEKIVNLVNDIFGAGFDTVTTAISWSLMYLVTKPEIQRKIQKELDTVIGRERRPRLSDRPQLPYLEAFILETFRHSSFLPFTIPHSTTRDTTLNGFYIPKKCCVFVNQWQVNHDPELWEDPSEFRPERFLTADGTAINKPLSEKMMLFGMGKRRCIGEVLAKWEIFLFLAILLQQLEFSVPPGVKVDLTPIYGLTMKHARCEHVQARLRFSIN

[2] = molecular target: Sodium-dependent dopamine transporter (Homo sapiens, UniProt Q01959); test: Displacement of [N-methyl-3H]WIN-35428 from human recombinant DAT expressed in pig LLCPK cells after 2 hrs by liquid scintillation counting; format: cell-based
[3] = molecular target: Sodium-dependent noradrenaline transporter (Homo sapiens, UniProt P23975); test: Displacement of [N-methyl-3H]nisoxetine from human recombinant NET expressed in pig LLCPK cells after 2 hrs by liquid scintillation counting; format: cell-based
[4] = molecular target: Sodium-dependent serotonin transporter (Homo sapiens, UniProt P31645); test: Displacement of [N-methyl-3H]citalopram from human recombinant SERT expressed in pig LLCPK cells after 2 hrs by liquid scintillation counting; format: cell-based
Liver microsomes [5] = test: Intrinsic clearance in rat liver microsomes assessed per gram of protein at 0.5 uM after 30 mins; format: ADME, Microsome; settings: 0.5 h
In short: (§2)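 Compound at 0.5 μM with liver microsomes (0.5 mg protein/mL) in 50 mM phosphate pH 7.4 at 37 °C, started with NADPH. Samples at 0, 3, 6, 9, 15 and 30 min were quenched in acetonitrile and analysed by HPLC-MS/MS. Cli came from the first-order elimination constant, scaled assuming 52.5 mg microsomal protein/g.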

Liver microsomes [6] = test: Intrinsic clearance in human liver microsomes assessed per gram of protein at 0.5 uM after 30 mins; format: ADME, Microsome; settings: 0.5 h; in short: as §2
Mus musculus [7] = test: Antidepressant like activity in mouse assessed as reduction of immobility time at 3 to 30 mg/kg, po administered 2 hrs before test measured during final 4 mins of the 6 mins session by forced swimming test; format: functional, organism-based
Rattus norvegicus [8] = test: Increase of extracellular serotonin level in CD rat nucleus accumbens at 3 mg/kg, ip measured up to 180 mins by microdialysis method; format: functional, organism-based; parameters: dose 3 mg/kg
In short: (§3)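 Probes of 2 or 4 mm were perfused with artificial CSF at 1.1 μL/min for 2 h, then dosing was 3 mg/kg ip. Dialysate was collected every 20 min into oxalic acid. NE, DA and 5-HT were measured by HPLC with electrochemical detection and expressed as percent of the mean of three basal samples.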

Rattus norvegicus [9] = test: Increase of extracellular dopamine level in CD rat nucleus accumbens at 3 mg/kg, ip measured up to 180 mins by microdialysis method; format: functional, organism-based; parameters: dose 3 mg/kg; in short: as §3
Rattus norvegicus [10] = test: Increase of extracellular norepinephrine level in CD rat nucleus accumbens at 3 mg/kg, ip measured up to 180 mins by microdialysis method; format: functional, organism-based; parameters: dose 3 mg/kg; in short: as §3
Rattus norvegicus [11] = test: Increase of extracellular dopamine level in CD rat medial prefrontal cortex at 3 mg/kg, ip measured up to 180 mins by microdialysis method; format: functional, organism-based; parameters: dose 3 mg/kg; in short: as §3
Rattus norvegicus [12] = test: Increase of extracellular norepinephrine level in CD rat medial prefrontal cortex at 3 mg/kg, ip measured up to 180 mins by microdialysis method; format: functional, organism-based; parameters: dose 3 mg/kg; in short: as §3
Mus musculus [13] = test: Potentiation of 5-hydroxytryptophan-induced stereotypic behavior in po dosed mouse administered 2 hrs before 5-hydroxytryptophan challenge measured for 30 mins; format: functional, organism-based
In short: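 Mice got oral drug 120 min before an ip 5-HTP challenge (100 mg/kg), then sat singly in a perspex box for scoring of stereotyped behaviour. Oral doses were 3, 10 and 30 mg/kg.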

Rattus norvegicus [14] = test: Increase of extracellular serotonin level in CD rat medial […] at 3 mg/kg, ip measured up to 180 mins by microdialysis method; format: functional, organism-based; parameters: dose 3 mg/kg; in short: as §3

Sequence of Cytochrome P450 3A4 (P08684 whole entry): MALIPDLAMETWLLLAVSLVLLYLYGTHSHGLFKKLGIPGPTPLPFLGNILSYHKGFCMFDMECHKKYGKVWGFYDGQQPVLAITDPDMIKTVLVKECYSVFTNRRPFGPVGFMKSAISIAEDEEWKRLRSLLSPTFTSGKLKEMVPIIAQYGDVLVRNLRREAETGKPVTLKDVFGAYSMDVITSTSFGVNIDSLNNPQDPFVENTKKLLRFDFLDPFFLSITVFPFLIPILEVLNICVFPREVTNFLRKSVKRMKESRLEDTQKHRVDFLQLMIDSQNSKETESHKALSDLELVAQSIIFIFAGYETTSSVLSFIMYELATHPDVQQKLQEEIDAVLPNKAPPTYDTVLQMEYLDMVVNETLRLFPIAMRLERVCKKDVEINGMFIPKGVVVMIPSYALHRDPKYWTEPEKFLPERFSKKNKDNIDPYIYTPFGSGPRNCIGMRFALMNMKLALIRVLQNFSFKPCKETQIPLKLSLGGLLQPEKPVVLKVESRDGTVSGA
Sequence of Cytochrome P450 2D6 (P10635 whole entry): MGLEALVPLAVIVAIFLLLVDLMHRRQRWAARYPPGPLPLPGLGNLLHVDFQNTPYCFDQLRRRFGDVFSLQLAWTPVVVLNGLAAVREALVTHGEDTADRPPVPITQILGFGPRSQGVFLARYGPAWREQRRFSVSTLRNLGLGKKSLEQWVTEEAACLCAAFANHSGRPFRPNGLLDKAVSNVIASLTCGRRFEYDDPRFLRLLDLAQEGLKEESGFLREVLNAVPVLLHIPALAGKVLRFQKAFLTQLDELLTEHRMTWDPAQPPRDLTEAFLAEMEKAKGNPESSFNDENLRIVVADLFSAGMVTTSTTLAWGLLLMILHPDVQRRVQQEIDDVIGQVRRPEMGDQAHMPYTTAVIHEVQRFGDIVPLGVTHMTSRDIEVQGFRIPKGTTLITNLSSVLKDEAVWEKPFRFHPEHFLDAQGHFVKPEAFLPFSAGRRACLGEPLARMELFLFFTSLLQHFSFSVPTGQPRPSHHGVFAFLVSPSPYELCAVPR
Sequence of Cytochrome P450 2C9 (P11712 whole entry): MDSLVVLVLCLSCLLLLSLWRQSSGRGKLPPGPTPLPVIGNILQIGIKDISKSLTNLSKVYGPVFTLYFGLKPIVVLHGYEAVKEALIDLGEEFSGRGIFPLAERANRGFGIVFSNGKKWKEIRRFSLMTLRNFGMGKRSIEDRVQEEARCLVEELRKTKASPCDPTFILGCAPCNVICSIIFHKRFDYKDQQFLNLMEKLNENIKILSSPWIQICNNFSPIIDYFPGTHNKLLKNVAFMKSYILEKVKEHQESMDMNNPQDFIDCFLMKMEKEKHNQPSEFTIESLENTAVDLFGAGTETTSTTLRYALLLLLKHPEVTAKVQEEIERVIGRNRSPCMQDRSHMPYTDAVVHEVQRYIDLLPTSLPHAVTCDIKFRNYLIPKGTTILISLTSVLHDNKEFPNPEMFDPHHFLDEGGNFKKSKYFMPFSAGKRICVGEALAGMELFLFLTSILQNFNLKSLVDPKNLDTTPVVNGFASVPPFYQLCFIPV
Sequence of Sodium-dependent dopamine transporter (Q01959 whole entry): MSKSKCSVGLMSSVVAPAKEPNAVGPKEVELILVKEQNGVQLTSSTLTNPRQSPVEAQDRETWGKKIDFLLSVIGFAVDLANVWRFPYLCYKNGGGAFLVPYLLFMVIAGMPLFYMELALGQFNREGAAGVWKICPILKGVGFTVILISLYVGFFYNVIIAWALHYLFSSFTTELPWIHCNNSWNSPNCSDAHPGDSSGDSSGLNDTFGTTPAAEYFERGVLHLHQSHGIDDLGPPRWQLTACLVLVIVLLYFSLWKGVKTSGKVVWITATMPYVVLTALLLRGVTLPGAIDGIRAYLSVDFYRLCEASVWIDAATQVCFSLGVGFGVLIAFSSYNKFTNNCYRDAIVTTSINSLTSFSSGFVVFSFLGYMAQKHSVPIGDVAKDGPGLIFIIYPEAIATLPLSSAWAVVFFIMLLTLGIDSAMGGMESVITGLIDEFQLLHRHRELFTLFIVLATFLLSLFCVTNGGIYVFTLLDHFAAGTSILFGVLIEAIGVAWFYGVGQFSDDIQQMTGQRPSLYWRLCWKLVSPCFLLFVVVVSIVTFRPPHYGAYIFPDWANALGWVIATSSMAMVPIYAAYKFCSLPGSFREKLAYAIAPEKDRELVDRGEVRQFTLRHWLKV
Sequence of Sodium-dependent noradrenaline transporter (P23975 whole entry): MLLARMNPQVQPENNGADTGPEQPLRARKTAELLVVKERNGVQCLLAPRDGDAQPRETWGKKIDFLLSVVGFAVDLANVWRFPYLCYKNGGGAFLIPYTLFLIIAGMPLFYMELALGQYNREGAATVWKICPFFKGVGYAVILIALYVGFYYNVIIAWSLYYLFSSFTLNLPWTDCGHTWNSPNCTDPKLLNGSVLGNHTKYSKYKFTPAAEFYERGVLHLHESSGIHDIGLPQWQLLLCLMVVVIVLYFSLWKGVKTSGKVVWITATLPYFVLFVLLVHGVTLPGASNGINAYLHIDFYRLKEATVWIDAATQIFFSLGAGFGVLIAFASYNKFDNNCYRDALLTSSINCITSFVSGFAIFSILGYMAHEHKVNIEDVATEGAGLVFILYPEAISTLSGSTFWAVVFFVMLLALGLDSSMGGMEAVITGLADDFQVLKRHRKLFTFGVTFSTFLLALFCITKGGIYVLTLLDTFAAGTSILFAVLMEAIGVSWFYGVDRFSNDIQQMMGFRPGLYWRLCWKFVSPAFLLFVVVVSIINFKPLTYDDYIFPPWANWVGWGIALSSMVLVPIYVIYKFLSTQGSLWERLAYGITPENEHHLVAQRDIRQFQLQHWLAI
Sequence of Cytochrome P450 2C19 (P33261 whole entry): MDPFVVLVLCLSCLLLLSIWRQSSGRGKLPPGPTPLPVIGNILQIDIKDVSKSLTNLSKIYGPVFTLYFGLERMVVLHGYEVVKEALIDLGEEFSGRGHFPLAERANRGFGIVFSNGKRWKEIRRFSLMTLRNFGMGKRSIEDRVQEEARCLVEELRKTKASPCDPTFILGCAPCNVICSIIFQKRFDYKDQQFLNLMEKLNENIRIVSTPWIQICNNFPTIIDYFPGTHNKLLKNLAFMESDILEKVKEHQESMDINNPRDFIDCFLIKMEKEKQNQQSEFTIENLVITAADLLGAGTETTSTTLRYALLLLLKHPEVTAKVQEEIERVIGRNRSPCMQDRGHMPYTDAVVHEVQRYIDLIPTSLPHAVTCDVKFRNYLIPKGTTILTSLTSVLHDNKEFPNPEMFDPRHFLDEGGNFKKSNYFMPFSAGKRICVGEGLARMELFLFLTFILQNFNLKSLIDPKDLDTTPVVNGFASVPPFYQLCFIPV
Sequence of Sodium-dependent serotonin transporter (P31645 whole entry): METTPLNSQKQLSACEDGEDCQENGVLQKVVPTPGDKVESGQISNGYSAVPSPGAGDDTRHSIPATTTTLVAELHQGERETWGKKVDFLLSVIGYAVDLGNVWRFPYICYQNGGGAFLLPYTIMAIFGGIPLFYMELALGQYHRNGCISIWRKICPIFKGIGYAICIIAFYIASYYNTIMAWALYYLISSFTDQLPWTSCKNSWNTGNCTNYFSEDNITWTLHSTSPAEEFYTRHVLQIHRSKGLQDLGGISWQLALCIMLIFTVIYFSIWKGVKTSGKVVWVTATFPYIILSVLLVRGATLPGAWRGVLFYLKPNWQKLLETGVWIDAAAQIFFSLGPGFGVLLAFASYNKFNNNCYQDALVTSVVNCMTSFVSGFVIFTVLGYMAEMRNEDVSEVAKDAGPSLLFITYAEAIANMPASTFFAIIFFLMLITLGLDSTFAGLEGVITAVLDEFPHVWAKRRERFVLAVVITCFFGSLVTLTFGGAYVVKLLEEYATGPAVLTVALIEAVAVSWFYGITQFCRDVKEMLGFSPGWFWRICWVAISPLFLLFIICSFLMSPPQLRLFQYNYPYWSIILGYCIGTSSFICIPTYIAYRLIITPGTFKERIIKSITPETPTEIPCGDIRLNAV

For CN(C)CCCC1(c2ccc(F)cc2)OCc2cc(C#N)ccc21 (stereo not given), the Activity (Mus musculus [1]) was “Active”.

Compound C=CCC(OC)[C@]12CNCC[C@]1(c1ccc(Cl)c(Cl)c1)C2 (mixture of isomers; form 1) [6-(3,4-DICHLOROPHENYL)-1-[1-(METHYLOXY)-3-BUTEN-1-YL]-3-AZABICYCLO[4.1.0]HEPTANE (DIASTEREOMERIC MIX)] has an IC50 (Cytochrome P450 3A4) of 3 µM, an IC50 (Cytochrome P450 2D6) of 3 µM and an IC50 (Cytochrome P450 2C19) of 3 µM. It also gave an IC50 (Cytochrome P450 2C9) of 3 µM, an IC50 (Cytochrome P450 1A2) of 3 µM and a Ki [2] of 0.00126 µM. For the same compound, the Ki [3] was 0.001 µM and the Ki [4] was 0.000126 µM.

Compound COC[C@@]12CNCC[C@]1(c1ccc(Cl)c(Cl)c1)C2 (racemic) [GSK1360707] has an IC50 (Cytochrome P450 3A4) of 10 µM, an IC50 (Cytochrome P450 2D6) of 3 µM and an IC50 (Cytochrome P450 2C19) of 10 µM. For the same compound, the IC50 (Cytochrome P450 2C9) was 10 µM, the IC50 (Cytochrome P450 1A2) was 10 µM and the Ki [2] was 0.0251 µM. The Ki [3] was 0.0126 µM and the Ki [4] was 0.00158 µM.

With COC[C@@]12CCNC[C@]1(c1ccc(Cl)c(Cl)c1)C2 (racemic) [RAC-1-(3,4-DICHLOROPHENYL)-6-(METHOXYMETHYL)-2-AZABICYCLO[4.1.0]HEPTANE (ENANTIOMERS)] the CL (Liver microsomes [5]) was 1.8 mL/min/g, the CL (Liver microsomes [6]) was 1.4 mL/min/g and the Ki [2] was 0.126 µM. For the same compound, the Ki [3] was 0.2 µM and the Ki [4] was 0.0316 µM.

For COC[C@@]12CNCC[C@]1(c1ccc(Cl)c(Cl)c1)C2 (relative stereo; 17), the Activity (Mus musculus [7]) was “Active”, the Activity (Rattus norvegicus [8]) was “Active” and the Activity (Rattus norvegicus [9]) was “Active”. For the same compound, the Activity (Rattus norvegicus [10]) was “Active”, the Activity (Rattus norvegicus [11]) was “Active” and the Activity (Rattus norvegicus [12]) was “Active”. The Activity (Mus musculus [13]) was “Dose-dependent effect” and the Activity (Rattus norvegicus [14]) was “Active”.

In the case of COC[C@@]12CNCC[C@]1(c1ccc(Cl)c(Cl)c1)C2 (relative stereo; 18) [GSK1360707], the CL (Liver microsomes [5]) is reported as 1.8 mL/min/g, the CL (Liver microsomes [6]) is reported as 1.4 mL/min/g and the IC50 (Cytochrome P450 3A4) is reported as 10 µM. The IC50 (Cytochrome P450 2D6) was 3 µM, the IC50 (Cytochrome P450 2C19) was 10 µM and the IC50 (Cytochrome P450 2C9) was 10 µM. It also gave an IC50 (Cytochrome P450 1A2) of 10 µM, a Ki [2] of 0.1 µM and a Ki [3] of 0.126 µM. It also gave a Ki [4] of 0.02 µM.

Compound COC[C@@]12CNCC[C@]1(c1ccc3ccccc3c1)C2 (single isomer, unassigned; 28) [1-(METHOXYMETHYL)-6-(NAPHTHALEN-2-YL)-3-AZABICYCLO[4.1.0]HEPTANE (ENANTIOMERIC MIX)] has a CL (Liver microsomes [5]) of 17 mL/min/g, a CL (Liver microsomes [6]) of 1.2 mL/min/g and an IC50 (Cytochrome P450 3A4) of 8 µM. It also gave an IC50 (Cytochrome P450 2D6) of 8 µM, an IC50 (Cytochrome P450 2C19) of 8 µM and an IC50 (Cytochrome P450 2C9) of 8 µM. For the same compound, the IC50 (Cytochrome P450 1A2) was 8 µM, the Ki [2] was 0.0126 µM and the Ki [3] was 0.01 µM. The Ki [4] was 0.000126 µM.
